The results in this text go back to ChEMBL document CHEMBL1123779, “Modifications of primaquine as antimalarials. 4. 5-Alkoxy derivatives of primaquine” (J Med Chem, 1987).

Series [1] has as its system Mus musculus. The series can be described thus: Suppressive blood schizonticidal antimalarial activity evaluated in the trophozoite-induced Plasmodium berghei infection in mice (Mus musculus) at a dose 320 mg/kg given as number of cures. It counts as functional. In outline:
(§1)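 Run at the Rane Laboratory with blood-induced P. berghei infections in mice, five animals per group. A cure is a mouse surviving to 60 days postinfection. Deaths before day 6 are recorded separately as toxic deaths. Activity is scored from the increase in mean survival time over untreated controls, and counts as active when treated MST is more than twice control MST.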

For series [2], the system named is Mus musculus. The series can be described thus: Suppressive blood schizonticidal antimalarial activity evaluated in the trophozoite-induced Plasmodium berghei infection in mice (Mus musculus) at a dose 80 mg/kg given as no. of cures. It counts as functional. In a few lines:
as §1

For series [3], the system named is Mus musculus. As to the kind of experiment: Suppressive blood schizonticidal antimalarial activity evaluated in the trophozoite-induced Plasmodium berghei infection in mice (Mus musculus) at a dose 640 mg/kg given as no. of cures. It counts as functional. In outline: as §1
Series [4] deals with Mus musculus. The series can be described thus: Suppressive blood schizonticidal antimalarial activity evaluated in the trophozoite-induced Plasmodium berghei infection in mice (Mus musculus) at a dose 10 mg/kg. It counts as functional. In outline: (§2)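 Run at the Rane Laboratory in mice infected with blood-induced P. berghei, five animals per group. Activity is the increase in mean survival time over untreated infected controls. A compound counts as active when treated-group MST is more than twice the control MST. Cures are mice surviving at 60 days postinfection.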

Series [5] has as its system Plasmodium cynomolgi. As to the kind of experiment: Cures in Plasmodium cynomolgi infected Rhesus monkeys (Macaca mulatta) on 10.0 mg/kg/day after 7 days; cured 1 of 1. It counts as functional.
The test system of series [6] is Plasmodium berghei. The series can be described thus: Blood schizonticidal activity in trophozoite-induced Plasmodium berghei infected mice (Mus musculus) at 40 mg/kg; numbers cured. In kind it is functional. In outline:
as §1

For series [7], the system named is Plasmodium berghei. The series can be described thus: Blood schizonticidal antimalarial activity in the trophozoite-induced Plasmodium berghei infection in mice (Mus musculus) at 20 mg/kg. It counts as functional. Also noted: unit not given beside the values. In outline:
as §2

The subject of series [8] is Plasmodium cynomolgi. The series can be described thus: Cures in Plasmodium cynomolgi infected Rhesus monkeys (Macaca mulatta) on 1 mg/kg/day after 7 days; cured 0 of 1. In kind it is functional.
Series [9] relates to Plasmodium cynomolgi. The series can be described thus: Cures in Plasmodium cynomolgi infected Rhesus monkeys (Macaca mulatta) on 3.16 mg/kg/day after 7 days; cured 2 of 2. In kind it is functional.
In series [10] the test system is Mus musculus. As to the kind of experiment: Suppressive blood schizonticidal antimalarial activity evaluated in the trophozoite-induced Plasmodium berghei infection in mice (Mus musculus) at a dose 160 mg/kg given as no. of cures. It counts as functional. In outline:
as §1

Series [11] has as its system Plasmodium cynomolgi. The series can be described thus: Cures in Plasmodium cynomolgi infected Rhesus monkeys (Macaca mulatta) on 0.1 mg/kg/day after 7 days; cured 0 of 1. In kind it is functional.
The subject of series [12] is Mus musculus. As to the kind of experiment: Suppressive blood schizonticidal antimalarial activity evaluated in the trophozoite-induced Plasmodium berghei infection in mice (Mus musculus) at a dose 320 mg/kg given as no. of toxic deaths. In kind it is functional. In a few lines: (§3)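 Rane Laboratory mouse test with blood-induced P. berghei infection, five mice per group. Toxic deaths are deaths occurring before the 6th day postinfection.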

Series [13] deals with Mus musculus. As to the kind of experiment: (§4) Suppressive blood schizonticidal antimalarial activity evaluated in the trophozoite-induced Plasmodium berghei infection in mice (Mus musculus) at a dose 40 mg/kg. In kind it is functional. In outline: as §1
The test system of series [14] is Mus musculus. As to the kind of experiment: Suppressive blood schizonticidal antimalarial activity evaluated in the trophozoite-induced Plasmodium berghei infection in mice (Mus musculus) at a dose 160 mg/kg given as no. of toxic deaths. It counts as functional. In a few lines: as §3
For series [15], the system named is Mus musculus. As to the kind of experiment: Suppressive blood schizonticidal antimalarial activity evaluated in the trophozoite-induced Plasmodium berghei infection in mice (Mus musculus) at a dose 5 mg/kg. In kind it is functional. Set-up: unit not given beside the values. In outline:
as §2

The test system of series [16] is Plasmodium cynomolgi. As to the kind of experiment: Cures in Plasmodium cynomolgi infected Rhesus monkeys (Macaca mulatta) on 1 mg/kg/day after 7 days; cured 1 of 1. It counts as functional.
In series [17] the test system is Mus musculus. The series can be described thus: Suppressive blood schizonticidal antimalarial activity evaluated in the trophozoite-induced Plasmodium berghei infection in mice (Mus musculus) at a dose 80 mg/kg. Set-up: unit not given beside the values. It counts as functional. In outline:
as §2

The test system of series [18] is Plasmodium berghei. As to the kind of experiment: (§5) Suppressive blood schizonticidal antimalarial activity evaluated in the trophozoite-induced Plasmodium berghei infection in mice (Mus musculus) at a dose 640 mg/kg given as number of toxic deaths. It counts as toxicity, organism-based. Also noted: dose 640 mg/kg. Conditions: in vivo. In outline:
as §3

The test system of series [19] is Plasmodium cynomolgi. As to the kind of experiment: Cures in Plasmodium cynomolgi infected Rhesus monkeys (Macaca mulatta) on 0.316 mg/kg/day after 7 days; cured 1 of 1. It counts as functional.
For series [20], the system named is Mus musculus. The series can be described thus: Suppressive blood schizonticidal antimalarial activity evaluated in the trophozoite-induced Plasmodium berghei infection in mice (Mus musculus) at a dose 2.5 mg/kg. It counts as functional. In outline:
as §2

In series [21] the test system is Mus musculus. The description is as §4. It counts as functional. Set-up: unit not given beside the values. In a few lines: as §2
Series [22] concerns Plasmodium cynomolgi. As to the kind of experiment: Cures in Plasmodium cynomolgi infected Rhesus monkeys (Macaca mulatta) on 0.1 mg/kg/day after 7 days (x7); cured 0 of 2. In kind it is functional.
Series [23] deals with Mus musculus. The description is as §5. It counts as ADME, organism-based. Set-up: dose 640 mg/kg. The settings on record: in vivo. In outline:
as §3

Series [24] relates to Plasmodium cynomolgi. The series can be described thus: Cures in Plasmodium cynomolgi infected Rhesus monkeys (Macaca mulatta) on 0.316 mg/kg/day after 7 days; cured 1 of 2. In kind it is functional.
The subject of series [25] is Mus musculus. The series can be described thus: Suppressive blood schizonticidal antimalarial activity evaluated in the trophozoite-induced Plasmodium berghei infection in mice (Mus musculus) at a dose 20 mg/kg given as no. of cures. In kind it is functional. In a few lines: as §1
Series [26] relates to Mus musculus. As to the kind of experiment: Suppressive blood schizonticidal antimalarial activity evaluated in the trophozoite-induced Plasmodium berghei infection in mice (Mus musculus) at a dose 5 mg/kg given as no. of cures. In kind it is functional. In outline:
as §1

Series [27] deals with Mus musculus. The series can be described thus: Suppressive blood schizonticidal antimalarial activity evaluated in the trophozoite-induced Plasmodium berghei infection in mice (Mus musculus) at a dose 2.5 mg/kg given as number of cures. It counts as functional. In a few lines:
as §1

In series [28] the test system is Mus musculus. As to the kind of experiment: Suppressive blood schizonticidal antimalarial activity evaluated in the trophozoite-induced Plasmodium berghei infection in mice (Mus musculus) at a dose 10 mg/kg given as no. of cures. It counts as functional. In a few lines: as §1
For series [29], the system named is Mus musculus. The series can be described thus: Suppressive blood schizonticidal antimalarial activity evaluated in the trophozoite-induced Plasmodium berghei infection in mice (Mus musculus) at a dose 80 mg/kg given as no. of toxic deaths. In kind it is functional. In outline:
as §3

Series [30] deals with Plasmodium cynomolgi. As to the kind of experiment: Cures in Plasmodium cynomolgi infected Rhesus monkeys (Macaca mulatta) on 0.1 mg/kg/day after 7 days; cured 3 of 4. It counts as functional. In outline: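 Radical curative test run by the SEATO Medical Research Laboratory, Bangkok, in rhesus monkeys with sporozoite-induced P. cynomolgi infection. Cures are recorded as the number cured out of the number treated.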

The test system of series [31] is Plasmodium cynomolgi. As to the kind of experiment: Cures in Plasmodium cynomolgi infected Rhesus monkeys (Macaca mulatta) on 1 mg/kg/day after 7 days; cured 2 of 2. In kind it is functional.
For series [32], the system named is Plasmodium cynomolgi. The series can be described thus: Radical curative antimalarial activity against Plasmodium cynomolgi in Rhesus monkeys (Macaca mulatta) at 0.1 mg/kg/day over 7 days; cured 5 of 5. In kind it is functional.
Series [33] has as its system Plasmodium cynomolgi. As to the kind of experiment: Cures in Plasmodium cynomolgi infected Rhesus monkeys (Macaca mulatta) on 0.316 mg/kg/day after 7 days; cured 3 of 3. In kind it is functional.
Series [34] has as its system Plasmodium cynomolgi. As to the kind of experiment: Cures in Plasmodium cynomolgi infected Rhesus monkeys (Macaca mulatta) on 3.16 mg/kg/day after 7 days; cured 0 of 1. In kind it is functional.

Regarding `CCCCCCCCCCCOc1c(OC)cc(NC(C)CCCN)c2nccc(C)c12` (stereo unspecified), the Cures came to 5 in the series with Mus musculus [1]; 2 with Mus musculus [2]; 5 with Mus musculus [3]; 1 in the series on Plasmodium berghei [6]; 5 with Mus musculus [10]. Also, the “Delta MST” value in the series on Mus musculus [4] was 3.7; in the series on Plasmodium berghei [7] it was 1. The Cures/no. of animals is 1 in the series on Plasmodium cynomolgi [5], 0 in the series with Plasmodium cynomolgi [8] and 2 with Plasmodium cynomolgi [9].
As for `C=CCCOc1c(OC)cc(NC(C)CCCN)c2nccc(C)c12` (stereo unspecified), the results for the Cures/no. of animals in the series on Plasmodium cynomolgi [11], in the series on Plasmodium cynomolgi [16] and in the series with Plasmodium cynomolgi [19] were 0, 1 and 1, respectively. For the same molecule, the Toxic deaths in the series on Mus musculus [12], in the series on Mus musculus [14] and with Plasmodium berghei [18] was 5 each time. In addition, the Cures with Mus musculus [13] is listed as 1. Also, the “Delta MST” value in the series on Mus musculus [4] is listed as 7.5; in the series on Mus musculus [15], 8.1; in the series with Mus musculus [17] it was 0; with Mus musculus [20], 7.5; with Plasmodium berghei [7] it was 8.8.
For `CCCCCOc1c(OC)cc(NC(C)CCCN)c2ncccc12` (stereo unspecified), the results for the Toxic deaths with Mus musculus [12], with Mus musculus [14] and with Mus musculus [23] were 5, 4 and 2, respectively. Also, the “Delta MST” value with Mus musculus [4] is given as 4.3; in the series with Mus musculus [21], 6.1; with Mus musculus [17], 4.7; with Plasmodium berghei [7], 4.7. Moreover, the Cures/no. of animals is 0 with Plasmodium cynomolgi [22], 1 in the series with Plasmodium cynomolgi [16] and 1 in the series with Plasmodium cynomolgi [24].
Take `CCCCCOc1c(OC)cc(NC(C)CCCN)c2nccc(C)c12` (stereo unspecified): the Cures is on record as 4 in the series on Mus musculus [25]; 5 in the series with Mus musculus [26]; 2 in the series on Mus musculus [27]; 5 in the series with Mus musculus [28]; 1 in the series with Plasmodium berghei [6]. Moreover, the Toxic deaths in the series on Mus musculus [12] stood at 5; in the series on Mus musculus [14] it was 4; with Plasmodium berghei [18], 5; with Mus musculus [29] it was 2. Further, the Cures/no. of animals with Plasmodium cynomolgi [30] worked out at 3; in the series with Plasmodium cynomolgi [31], 2.
Take `CCCCCCOc1c(OC)cc(NC(C)CCCN)c2nccc(C)c12` (stereo unspecified) [WR-242511]: the Cures/no. of animals is reported as 5 in the series on Plasmodium cynomolgi [32], 3 in the series with Plasmodium cynomolgi [33], 1 with Plasmodium cynomolgi [16] and 0 with Plasmodium cynomolgi [34]. The Cures is given as 5 with Mus musculus [25]; 4 in the series on Mus musculus [2]; 1 in the series with Mus musculus [26]; 1 in the series with Mus musculus [27]; 1 with Mus musculus [28]; 5 with Plasmodium berghei [6]. The Toxic deaths in the series on Mus musculus [12] is 5; in the series on Mus musculus [14], 3; in the series with Plasmodium berghei [18], 5.
